In the library only some 4.6% were active in any assay of this set; here they are far more common.
CHO parental Ca – counter-screen: ATP calcium response change in parental CHO cells. inhibition, % at 5.6 µM. 330,000 compounds, 0.63% hits. parental CHO-K1, ATP-induced calcium, Fluo-8 fluorescence. AID 463079;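 active = inhibition above that plate's mean sample inhibition plus 3 SD, cut at about 26% in these data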
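Material – parental CHO cells · Reagent – ATP stimulus · Compound – single nominal dose of 5.6 µM per compound · Detection – Fluo-8 fluorescence · Read-out basis – percent inhibition of calcium signal · Controls – ATP-challenged DMSO wells low, unchallenged DMSO wells high · Repeats – no replicates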
OX1R antag-1 – blocks the human orexin 1 receptor | O43613 | CHO/OX1R cells, Fluo-8 calcium fluorescence, orexin A | inhibition, % at 5 µM | 330,000 compounds, 0.43% hits | AID 434989;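 active = inhibition above its plate's threshold, mean inhibition of all tested compounds on the plate plus 3 SD, cut at about 37% in these data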
TAAR1 antag – antagonists of human TAAR1 | 360,000 compounds, 1.5% hits | CHO RD-HGA16 TAAR1, Fluo-8 calcium fluorescence, antagonist | Q96RJ0 | inhibition, % at 3 µM;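 active = inhibition above a per-plate cutoff, the mean inhibition of test compounds on that plate plus 3 SD, cut at about 49% in these data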
Target sequence (Q96RJ0 whole entry, looked up): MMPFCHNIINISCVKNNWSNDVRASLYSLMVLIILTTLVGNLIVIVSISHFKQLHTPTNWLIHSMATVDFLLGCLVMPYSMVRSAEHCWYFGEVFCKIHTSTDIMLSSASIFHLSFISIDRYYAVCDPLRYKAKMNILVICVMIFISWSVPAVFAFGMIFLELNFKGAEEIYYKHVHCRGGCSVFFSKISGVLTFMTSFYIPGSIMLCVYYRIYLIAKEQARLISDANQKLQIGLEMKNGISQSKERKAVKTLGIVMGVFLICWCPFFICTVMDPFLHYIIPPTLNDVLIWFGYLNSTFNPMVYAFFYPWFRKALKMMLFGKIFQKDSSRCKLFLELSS
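Material: RD-HGA16 CHO cells with stable hTAAR1 and Gα16; Dosing: single nominal final test compound concentration of 3 µM; Schedule: seeding 17-24 h prior, 75-min 37 °C, 30-min RT dye loading; Detection: kinetic Fluo-8 calcium fluorescence measurement; Measure: % inhibition from peak post-agonist over basal fluorescence ratio; Benchmarks: vehicle and agonist controls.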
OX1R antag-2 – OX1R (human) antagonism; O43613; OX1R-expressing cells, FRET antagonist read-out; inhibition, % at 6.6 µM; 330,000 compounds, 1.8% hits; AID 485270; in the data active = inhibition mostly above about 38%, no sharp cut-off; inactive = mostly below about 40%
GPR7 antagonist – human neuropeptides B/W receptor 1 antagonism; P48145; GPR7-expressing cells, fluorescence antagonist assay; inhibition, % at 4.4 µM; 290,000 compounds, 1.1% hits; in the data active = inhibition above about 16%, passing the limit was not always enough;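 also: cells stimulated with the agonist NPW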
Target sequence (P48145 whole entry, looked up): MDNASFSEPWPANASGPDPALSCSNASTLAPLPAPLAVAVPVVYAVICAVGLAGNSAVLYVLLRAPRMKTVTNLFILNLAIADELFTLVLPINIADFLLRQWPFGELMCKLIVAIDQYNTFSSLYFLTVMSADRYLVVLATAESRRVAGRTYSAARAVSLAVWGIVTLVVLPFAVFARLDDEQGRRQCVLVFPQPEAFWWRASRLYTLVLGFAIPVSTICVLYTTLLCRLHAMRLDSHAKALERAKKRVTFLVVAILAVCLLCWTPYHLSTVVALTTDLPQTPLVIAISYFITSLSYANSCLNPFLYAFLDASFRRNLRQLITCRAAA
TAAR1 ag – agonists of human TAAR1; activation, % at 3 µM; 360,000 compounds, 0.99% hits; CHO RD-HGA16 TAAR1, Fluo-8 calcium fluorescence; vehicle wells 0%, saturating PEA agonist 100%;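 active = activation above the mean activation of all test compounds in the run plus 3 SD, cut at about 38% in these data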
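Assay system – CHO-derived RD-HGA16 cells with stable Gα16 and human TAAR1 · Compound dosing – one-point dosing at 3 µM (nominal) · Incubation – 17-24 h seeding, 75 min 37 °C dye, 30 min RT · Measured by – kinetic Fluo-8 calcium fluorescence · Control set – DMSO vehicle as 0%, PEA at EC100 as 100% · Repeats – single well for each compound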
OX1R HTRF confirm – OX1R (human) antagonism, HTRF confirmed; shares compounds with OX1R antag-2; inhibition, % at 6.6 µM; AID 492964; 1,800 compounds, 49% hits; OX1R-expressing cells, HTRF antagonist assay; in the data active = inhibition above about 55%;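 also: CHO cells expressing OX1R stimulated with orexin A at about EC80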
CHO-K1 HTRF – counter-screen: parental CHO-K1 HTRF response | shares compounds with OX1R antag-2 | parental CHO-K1 cells, HTRF counterscreen | inhibition, % at 6.6 µM | 1,800 compounds, 48% hits; in the data active = inhibition above about 17%
A number is an active result; n = inactive; x = not tested or not shown.

SMILES	CHO parental Ca	OX1R antag-1	TAAR1 antag	OX1R antag-2	GPR7 antagonist	TAAR1 ag	OX1R HTRF confirm	CHO-K1 HTRF
COCCCNC(=O)c1cc2c(=O)n3cccc(C)c3nc2n(C(C)C)c1=N	n	n	n	81	n	n	n	38
CCOc1ccc2cc(S(=O)(=O)n3ccnc3C)ccc2c1	n	n	n	n	n	n	x	x
COc1ccc(CNC(=O)c2csc(Cc3ccccc3)n2)cc1	n	n	n	n	n	n	x	x
COc1cccc(NC(=O)CCN2C(=O)c3cccc([N+](=O)[O-])c3C2=O)c1	n	n	n	n	n	n	x	x
COc1ccc(S(=O)(=O)NCC(=O)N(CC(=O)NCc2ccco2)Cc2ccc(F)cc2)cc1	n	n	n	n	n	n	x	x
CCNC(=O)c1ccc2c(c1)S(=O)(=O)c1ccccc1C2=O	n	n	n	189	n	n	n	67
C[C@@H]1ON(C)[C@H]2C[C@H]3c4[nH]c5cccc(-c6cccc(F)c6)c5c4CCN3C(=O)[C@@H]12	x	x	n	x	x	n	x	x
CCc1cc2c(=O)c(-c3nc(C)cs3)coc2cc1O	n	n	n	82.1	n	n	77.6	n
CCOc1ccc(N2C(=O)C3=C(C(c4ccc(Cl)cc4)=NCCN3)C2c2cccnc2)cc1 (centres undefined)	n	n	n	n	n	n	x	x
Cc1cccc(-c2c3c(=O)n(C)c(=O)n(C)c3cn2C(C)C)c1	n	n	n	n	n	n	x	x
CC/C(C)=N/NC(=O)c1[nH]c2ccc(C)cc2c1-c1ccccc1	n	n	n	93	n	n	n	n
CCOC(=O)c1c(C)oc2c1c(C(c1cccnc1)N1CCCCC1)c(O)c1ccccc12 (centres undefined)	n	n	n	95	n	n	n	n
Cc1cccc(NC(=O)c2ccc([N+](=O)[O-])o2)n1	n	n	n	96.8	n	n	n	63.9
CCOc1ccccc1NC(=S)NNS(=O)(=O)c1c(C)cc(C)cc1C	n	n	n	97.1	n	n	n	n
c1ccc(CCn2c(SCc3ccccc3)nnc2-c2ccncc2)cc1	n	n	n	101.3	n	n	n	n
Cc1ccc(C(=O)NCC(c2ccc(F)cc2)N2CCOCC2)cc1S(=O)(=O)N1CCOCC1 (centres undefined)	x	x	n	x	x	n	x	x
CN(C)CCC1CCN(c2cc(C#N)c(C#N)cc2[N+](=O)[O-])CC1	n	n	n	118.4	n	n	n	53.8
N#C/C(=N\Nc1ccc(S(=O)(=O)N2CCc3ccccc32)cc1)C(N)=S	n	n	n	106.0	n	n	n	20.9
O=C(Nc1ccccc1N1CCOCC1)c1cccc2ccccc12	x	x	n	x	x	n	x	x
CCC(=O)N1CCC2(CC1)Oc1ccc(F)cc1C(=O)C21CC(c2cccnc2)=NO1 (centres undefined)	n	n	n	78	x	n	n	n
CCc1cccc(-n2c(C)cc(O)cc2=O)c1	x	x	n	x	x	n	x	x
O=C(O)CCC(C(=O)O)n1c(O)c(C2=c3ccccc3=NC2=O)sc1=S (centres undefined)	n	n	n	149.9	n	n	68.1	105.2
Cc1cccn2c(=O)c3cc(C(=O)NC(C)C)c(=N)n(Cc4ccncc4)c3nc12	n	n	n	84	n	n	n	57
COc1ccc(/C=N/NC(=O)c2cc(C)on2)c2ccccc12	n	n	n	86.7	n	n	64.8	n
COc1cc2cc(CN(Cc3cccs3)C(=S)Nc3ccccc3)c(=O)[nH]c2cc1OC	n	n	n	n	n	n	x	x
SMILES	CHO parental Ca	OX1R antag-1	TAAR1 antag	OX1R antag-2	GPR7 antagonist	TAAR1 ag	OX1R HTRF confirm	CHO-K1 HTRF
Cc1c(C#N)c(O)n(CCO)c(=O)c1N=Nc1ccc(S(N)(=O)=O)cc1	n	n	n	161	n	n	64	83
Cc1cc(C)c(C#N)c(SCc2nnc(-c3ccccc3)o2)n1	n	n	n	80.7	n	n	n	n
CCCCOC(=O)Cn1c(=O)n(CC(=O)OCCCC)c2ccccc21	n	n	n	n	n	n	x	x
CC1Cc2ccccc2N1C(=S)NC(=O)c1ccco1 (centres undefined)	n	n	n	n	n	n	x	x
CCOc1ccc(CNC(=O)C2Cc3cc(S(=O)(=O)N4CCCC4)ccc3N2C(C)=O)cc1 (centres undefined)	n	n	n	n	n	n	x	x
O=C(NCCCN1CCOCC1)c1ccc(Cl)cc1[N+](=O)[O-]	n	n	n	105.5	n	n	n	n
Cc1ccc(Nc2nc(N/N=C\c3ccc4c(c3)OCO4)nc(N3CCOCC3)n2)cc1	n	n	n	n	n	n	x	x
CCCCn1c(N)c(N(CC)C(=O)c2ccc3c(c2)S(=O)(=O)c2ccccc2C3=O)c(=O)[nH]c1=O	n	n	n	85	n	n	n	18
Cc1cc(C)n2c(NC3CCCC3)c(-c3ccc(F)cc3)nc2n1	x	x	n	x	x	n	x	x
O=C(CN1C(=O)c2ccc([N+](=O)[O-])cc2C1=O)NCc1ccco1	n	n	n	88.0	n	n	n	53.4
Brc1ccc(Nc2nc(-c3cccnc3)cs2)cc1	n	n	n	n	n	n	x	x
COc1cc(/C=N/NC(=O)c2ccccc2O)ccc1OC(=O)CC1SC(=O)NC1=O (centres undefined)	n	n	n	96.5	n	n	n	n
O=[N+]([O-])c1ccc(N2CCN(CCOCCO)CC2)c([N+](=O)[O-])c1	n	n	n	85	n	n	n	39
CC1CCCC/C1=N\Nc1ccc(S(N)(=O)=O)cc1[N+](=O)[O-] (centres undefined)	n	n	n	116.0	n	n	n	26.0
Cc1ccc(NC(=O)CN(C)C(=O)c2cc(-c3ccco3)nc3ccccc23)cc1	n	n	n	n	x	n	x	x
Cc1cccc(Nc2ccc(C(=O)O)cc2[N+](=O)[O-])c1C	n	n	n	n	n	n	x	x
COc1ccc(OC)c(NC(=O)CNC(=O)c2cccs2)c1	n	n	n	n	n	n	x	x
CCOCC(=O)N1CCN(c2ccc([N+](=O)[O-])cc2)CC1	n	n	n	82.6	n	n	n	29.1
COc1ccc2c(COC(=O)[C@@H]3CCCN3S(=O)(=O)c3ccc(Cl)cc3)cc(=O)oc2c1	x	x	n	x	x	n	x	x
CSc1nc2nc(-c3cccs3)cc(C(F)(F)F)c2c(=O)[nH]1	n	n	n	n	n	n	x	x
Cc1ccsc1/C=N/NC(=O)c1ccncc1	n	n	n	n	n	n	x	x
O=C(NC(=S)Nc1cccc2cccnc12)c1cccs1	n	n	n	95	n	n	93	n
O=C(NCCN1C(=O)S/C(=C\c2ccc(Cl)c([N+](=O)[O-])c2)C1=O)C1=COCCO1	n	n	n	83.0	x	n	n	57.3
O=C(Nc1ccc2c(c1)OCO2)Nc1ccc2c(c1)OCO2	n	n	n	n	n	n	x	x
CC(C)CC(=O)Nc1nc2ccc(S(C)(=O)=O)cc2s1	n	n	n	n	n	n	x	x
COc1ccc(C(=O)Nc2nc(-c3cccs3)cs2)cc1	n	n	n	89.9	n	n	64.6	20.0
